From ChEMBL document CHEMBL1147048, “Identification of anti-prion compounds as efficient inhibitors of polyglutamine protein aggregation in a zebrafish model” (J Biol Chem, 2007)
Activity calls are given as the source filed them. No cut-off for these calls is given here.

Key:
[1] = Suppression of aggregation of poly Q102-GFP mutant expressed in zebrafish embryo by filter trap assay
In short: (§1)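 AB wild-type embryos were injected at the 1-2 cell stage with Q102-GFP mRNA. They were then kept in E3 with 1% DMSO plus compound (isoproterenol dissolved in water), with the chorion disrupted; controls received solvent alone. After 24 h at 28.5 °C, lysates were heated in 4% SDS/100 mM DTT, filtered through 0.2 µm cellulose acetate, probed with anti-GFP and quantified by densitometry. Solvent control was set to 100%; n=3-5 injections.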

[2] = Suppression of aggregation of poly Q102-GFP protein expressed in zebrafish embryo at 10 uM by filter trap assay; in short: as §1
[3] = test system: N2a; assay: Inhibition of aggregation of poly Q102-GFP in mouse N2a cells by filter trap assay; type: cell-based
[4] = organism: Danio rerio; assay: Effect on suppression of abnormal morphology and death of zebrafish embryo expressing Q102-GFP; type: organism-based; settings: in vivo
[5] = Inhibition of detergent insoluble aggregation of mutant poly Q102-GFP expressed in zebrafish embryo at 50 uM by filter trap assay; in short: as §1
[6] = organism: Danio rerio; assay: Suppression of inclusion formation in zebrafish embryo expressing poly Q102-GFP protein after 24 hrs at 1 uM; type: functional, organism-based

SMILES | Activity [3] | Activity [4] | also measured
Nc1c(/N=N/c2ccc(-c3ccc(/N=N/c4cc(S(=O)(=O)O)c5ccccc5c4N)cc3)cc2)cc(S(=O)(=O)O)c2ccccc12 | – | – | Activity [1]: Active
CC(C)NCC(O)c1ccc(O)c(O)c1 (centres undefined) | – | – | Activity [2]: inactive
Cc1cc(O)c(C)c2sc(N)nc12 | Active | Not Active | Activity [1]: Active
O=C(N/N=C/c1ccc2ccccc2c1)c1cccc(Cl)c1 | Active | Not Active | Activity [5]: Active
O=C(N/N=C/c1ccc2ccccc2c1)c1ccc(O)c(O)c1 | Active | Not Active | Activity [5]: Active
COc1cc(/C=N/N=C(N)N)ccc1OCc1c(C)c(C)c(Br)c(C)c1C.Cl | Active | Not Active | –
COc1c(C)c2c(c(O)c1C/C=C(\C)CCC(=O)O)C(=O)OC2 | – | – | Activity [6]: inactive
